In ChEMBL document CHEMBL2146366, “Discovery of microsomal triglyceride transfer protein (MTP) inhibitors with potential for decreased active metabolite load compared to dirlotapide” (Bioorg Med Chem Lett, 2011):

Assays:
[1] = Fraction unbound in human HepG2 cells by equilibrium dialysis; type: ADME, cell-based
Outline: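 Protein binding was measured by equilibrium dialysis under the conditions of the apoB secretion assay in human HepG2 cells, to give unbound fraction.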

Rattus norvegicus [2] = assay: Antiobesity activity in high fat diet-induced obese Sprague-Dawley rat assessed as reduction of food intake at 10 mg/kg, po administered daily for 3 days relative to dirlotapide; type: functional; parameters: scale not given: the % may be the effect or the level left
Outline: (§1)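 Male Sprague–Dawley rats (~300 g, n = 5 per group) were acclimatized for seven days to a high-fat diet (45% kcal from fat). They received three consecutive daily oral gavage doses 1.5 h before the dark cycle. Vehicle was SEDDS:H2O 10:90, with SEDDS made of Miglyol 812 10%, triacetin 30%, polysorbate 80 20% and Capmul MCM 30%. Food intake was recorded during dosing, and liver TG was measured afterwards, both against vehicle.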

Rattus norvegicus [3] = assay: Antiobesity activity in high fat diet-induced obese Sprague-Dawley rat assessed as reduction of triglyceride accumulation in liver at 10 mg/kg, po administered daily for 3 days relative to dirlotapide; type: functional; parameters: scale not given: the % may be the effect or the level left; outline: as §1
Rattus norvegicus [4] = assay: Antiobesity activity in high fat diet-induced obese Sprague-Dawley rat assessed as reduction of food intake at 10 mg/kg, po administered daily for 3 days relative to control; type: functional; parameters: scale not given: the % may be the effect or the level left; outline: as §1
Rattus norvegicus [5] = assay: Antiobesity activity in high fat diet-induced obese Sprague-Dawley rat assessed as reduction in body weight at 10 mg/kg, po administered daily for 3 days relative to control; type: functional; parameters: scale not given: the % may be the effect or the level left
Rattus norvegicus [6] = assay: Antiobesity activity in high fat diet-induced obese Sprague-Dawley rat assessed as reduction in body weight at 10 mg/kg, po administered daily for 3 days relative to dirlotapide; type: functional; parameters: scale not given: the % may be the effect or the level left
Rattus norvegicus [7] = assay: Antiobesity activity in high fat diet-induced obese Sprague-Dawley rat assessed as reduction of triglyceride accumulation in liver at 10 mg/kg, po administered daily for 3 days relative to control; type: functional; parameters: scale not given: the % may be the effect or the level left; outline: as §1
Rattus norvegicus [8] = assay: Antiobesity activity in high fat diet-induced obese Sprague-Dawley rat assessed as reduction of triglyceride accumulation in liver at 10 mg/kg, po qd for 7 days relative to control; type: functional; parameters: scale not given: the % may be the effect or the level left
Outline: (§2)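 Seven-day rat study: once-daily oral dosing at 3, 10 or 30 mg/kg, with 1, 3 and 100 mg/kg also used for one series. Compounds were given as spray-dried dispersions in hydroxypropylmethylcellulose acetate succinate. Food intake, body weight, liver TG and serum ALT were measured against vehicle. Systemic exposure was reported as AUC (ng h/mL). Significance versus vehicle was set at P ≤ 0.05.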

Rattus norvegicus [9] = assay: Antiobesity activity in high fat diet-induced obese Sprague-Dawley rat assessed as reduction of food intake at 30 mg/kg, po administered daily for 3 days relative to control; type: functional; parameters: scale not given: the % may be the effect or the level left; outline: as §1
[10] = Oral bioavailability in rat at 30 mg/kg; type: ADME, organism-based; conditions: in vivo
Rattus norvegicus [11] = assay: Antiobesity activity in high fat diet-induced obese Sprague-Dawley rat assessed as reduction of food intake at 10 mg/kg, po qd for 7 days relative to control; type: functional; parameters: scale not given: the % may be the effect or the level left; outline: as §2
Rattus norvegicus [12] = assay: Antiobesity activity in high fat diet-induced obese Sprague-Dawley rat assessed as reduction of triglyceride accumulation in liver at 30 mg/kg, po qd for 7 days relative to control; type: functional; parameters: scale not given: the % may be the effect or the level left; outline: as §2
[13] = AUC in high fat diet-induced obese Sprague-Dawley rat at 10 mg/kg, po qd for 7 days; type: ADME, organism-based; parameters: dose 10 mg/kg, route oral; conditions: plasma; outline: as §2
Rattus norvegicus [14] = assay: Toxicity in high fat diet-induced obese Sprague-Dawley rat assessed as change in serum ALT level at 10 mg/kg, po qd for 7 days relative to control; type: organism-based; parameters: dose 10 mg/kg, route oral; conditions: in vivo, 168 h
Outline: (§3)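 Seven-day study in high-fat-diet rats. Compound was given once daily by mouth as a spray-dried dispersion, with vehicle controls. Serum ALT was measured alongside food intake, body weight, liver TG and systemic exposure (AUC). ALT is expressed as % change versus vehicle, with significance set at P ≤ 0.05.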

[15] = AUC in high fat diet-induced obese Sprague-Dawley rat at 30 mg/kg, po qd for 7 days; type: ADME, organism-based; parameters: dose 30 mg/kg, route oral; conditions: plasma; outline: as §2
Rattus norvegicus [16] = assay: Antiobesity activity in high fat diet-induced obese Sprague-Dawley rat assessed as triglyceride accumulation in liver at 30 mg/kg, po administered daily for 3 days relative to control; type: functional; outline: as §1
Rattus norvegicus [17] = assay: Antiobesity activity in po dosed high fat diet-induced obese Sprague-Dawley rat assessed as reduction of body weight administered daily for 3 days; type: functional; conditions: 72 h, read-out: MED
Rattus norvegicus [18] = assay: Antiobesity activity in po dosed high fat diet-induced obese Sprague-Dawley rat assessed as reduction of food intake administered daily for 3 days; type: functional; conditions: 72 h, read-out: MED; outline: as §1
Rattus norvegicus [19] = assay: Antiobesity activity in po dosed high fat diet-induced obese Sprague-Dawley rat assessed as reduction of reduction of triglyceride accumulation in liver administered daily for 3 days; type: functional; conditions: 72 h, read-out: MED
Outline: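 Male Sprague–Dawley rats (about 300 g; n = 5 per group) were acclimatized for seven days to a high-fat diet (45% kcal from fat). They received three consecutive daily oral gavage doses in SEDDS:H₂O 10:90 vehicle 1.5 h before the dark cycle. Food intake was recorded, and liver TG was then measured against the vehicle group.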

[20] = Oral bioavailability in beagle dog at 2.5 mg/kg; type: ADME, organism-based, Canis lupus familiaris; conditions: in vivo
Rattus norvegicus [21] = assay: Antiobesity activity in high fat diet-induced obese Sprague-Dawley rat assessed as reduction of body weight at 10 mg/kg, po qd for 7 days relative to control; type: functional; parameters: scale not given: the % may be the effect or the level left; outline: as §2
Rattus norvegicus [22] = assay: Antiobesity activity in high fat diet-induced obese Sprague-Dawley rat assessed as reduction of food intake at 30 mg/kg, po qd for 7 days relative to control; type: functional; parameters: scale not given: the % may be the effect or the level left; outline: as §2
Rattus norvegicus [23] = assay: Toxicity in high fat diet-induced obese Sprague-Dawley rat assessed as change in serum ALT level at 30 mg/kg, po qd for 7 days relative to control; type: organism-based; parameters: dose 30 mg/kg, route oral; conditions: in vivo, 168 h; outline: as §3
Rattus norvegicus [24] = assay: Antiobesity activity in high fat diet-induced obese Sprague-Dawley rat assessed as reduction in body weight at 30 mg/kg, po administered daily for 3 days relative to control; type: functional; parameters: scale not given: the % may be the effect or the level left
Rattus norvegicus [25] = assay: Antiobesity activity in high fat diet-induced obese Sprague-Dawley rat assessed as reduction of body weight at 30 mg/kg, po qd for 7 days; type: functional; parameters: scale not given: the % may be the effect or the level left; outline: as §2

fraction unbound [1] | Structure (SMILES) | Activity (Rattus norvegicus [2]) | Activity (Rattus norvegicus [3]) | Activity (Rattus norvegicus [4]) | Activity (Rattus norvegicus [5]) | Activity (Rattus norvegicus [6]) | Activity (Rattus norvegicus [7]) | further results
0.0023 | CC(C)(C)c1ccc(-c2ccccc2C(=O)Nc2ccc3cc(C(=O)N[C@H](C(=O)NCc4ccc(F)cc4)c4ccccc4)ccc3n2)cc1 |  |  |  |  |  |  | 
0.0135 | CC(C)(CO)c1ccc(-c2ccccc2C(=O)Nc2ccc3cc(C(=O)N[C@H](C(=O)NCc4ccc(F)cc4)c4ccccc4)ccc3n2)cc1 |  |  |  |  |  |  | 
0.023 | CN(Cc1ccc(F)cc1)C(=O)[C@@H](NC(=O)c1ccc2nc(NC(=O)c3ccccc3-c3ccc(C(C)(C)CO)cc3)ccc2c1)c1ccccc1 |  |  |  |  |  |  | 
0.0061 | CC(C)Oc1ccc(-c2ccccc2C(=O)Nc2ccc3cc(C(=O)N[C@H](C(=O)NCc4ccc(F)cc4)c4ccccc4)ccc3n2)cc1 |  |  |  |  |  |  | 
0.0211 | CC(C)(C(=O)O)c1ccc(-c2ccccc2C(=O)Nc2ccc3cc(C(=O)N[C@H](C(=O)NCc4ccc(F)cc4)c4ccccc4)ccc3n2)cc1 |  |  |  |  |  |  | 
0.0088 | CN(Cc1ccc(F)cc1)C(=O)[C@@H](NC(=O)c1ccc2nc(NC(=O)c3ccccc3-c3ccc(C(C)(C)C(=O)O)cc3)ccc2c1)c1ccccc1 |  |  |  |  |  |  | 

Continued, molecule first:

Structure (SMILES) | fraction unbound [1] | Activity (Rattus norvegicus [2]) | Activity (Rattus norvegicus [3]) | Activity (Rattus norvegicus [4]) | Activity (Rattus norvegicus [5]) | Activity (Rattus norvegicus [6]) | Activity (Rattus norvegicus [7]) | further results
CC(C)c1ccc(-c2ccccc2C(=O)Nc2ccc3cc(C(=O)N[C@H](C(=O)N(C)Cc4ccc(F)cc4)c4ccccc4)ccc3n2)cc1 | 0.0011 | 11% | 70% | 38% | 91% | 8% | 16% | 
Cn1c(C(=O)N[C@H](C(N)=O)c2ccccc2)cc2cc(NC(=O)c3ccccc3-c3ccc(C(F)(F)F)cc3)ccc21 | 0.23 | 43% | 112% | 37% | 108% | 115% | 87% | 
CC(CO)Oc1ccc(-c2ccccc2C(=O)Nc2ccc3cc(C(=O)N[C@H](C(=O)N(C)Cc4ccc(F)cc4)c4ccccc4)ccc3n2)cc1 (some centres not stated) | 0.013 |  |  |  |  |  |  | 
CC(Oc1ccc(-c2ccccc2C(=O)Nc2ccc3cc(C(=O)N[C@H](C(=O)N(C)Cc4ccc(F)cc4)c4ccccc4)ccc3n2)cc1)C(=O)O (some centres not stated) | 0.022 |  |  |  |  |  |  | 
CN(Cc1ccc(F)cc1)C(=O)[C@@H](NC(=O)c1ccc2nc(NC(=O)c3ccccc3-c3ccc(O)cc3)ccc2c1)c1ccccc1 | 0.0095 |  |  |  |  |  |  | 
CNC(=O)[C@@H](NC(=O)c1cc2cc(NC(=O)c3ccccc3-c3ccc(C(F)(F)F)cc3)ccc2n1C)c1ccccc1 | 0.21 | 43% | 112% | 40% | 106% | 115% | 147% | 
Cc1ccc(-c2ccccc2C(=O)Nc2ccc3cc(C(=O)N[C@H](C(=O)N(C)Cc4ccc(F)cc4)c4ccccc4)ccc3n2)cc1 | 0.0043 | 50% | 216% | 38% | 75% | 117% | 43% | 
CNC(=O)[C@@H](NC(=O)c1ccc2nc(NC(=O)c3ccccc3-c3ccc(OC(C)C)cc3)ccc2c1)c1ccccc1 | 0.16 |  |  |  |  |  |  | 
CN(Cc1ccc(F)cc1)C(=O)[C@@H](NC(=O)c1ccc2nc(NC(=O)c3ccccc3-c3ccc(OC(C)(C)C)cc3)ccc2c1)c1ccccc1 |  | 38% | 112% | 40% | 108% | 95% | 72% | 
CN(Cc1ccc(F)cc1)C(=O)[C@@H](NC(=O)c1ccc2nc(NC(=O)c3ccccc3-c3ccc(C(F)(F)F)cc3)ccc2c1)c1ccccc1 | 0.0014 | 11% | 70% | 43% | 96% | 8% | 88% | 
CNC(=O)[C@@H](NC(=O)c1ccc2nc(NC(=O)c3ccccc3-c3ccc(C(C)(C)C)cc3)ccc2c1)c1ccccc1 | 0.038 |  |  |  |  |  |  | 
CC(C)Oc1ccc(-c2ccccc2C(=O)Nc2ccc3cc(C(=O)N[C@H](C(=O)N(C)Cc4ccc(F)cc4)c4ccccc4)ccc3n2)cc1 | 0.0038 | 28% | 111% | 30% | 56% | 88% | 16% | Activity (Rattus norvegicus [8]): 113%; Activity (Rattus norvegicus [9]): 45%; bioavailability [10]: < 3%; Activity (Rattus norvegicus [11]): 21%; Activity (Rattus norvegicus [12]): 184%; AUC at 168 h [13]: 51 ng·h/mL; Activity (Rattus norvegicus [14]): 10%; AUC at 168 h [15]: 47 ng·h/mL; Activity (Rattus norvegicus [16]): 15%; minimal effective dose (Rattus norvegicus [17]): 3 mg/kg; minimal effective dose (Rattus norvegicus [18]): 3 mg/kg; minimal effective dose (Rattus norvegicus [19]): 3 mg/kg; bioavailability [20]: < 3%; Activity (Rattus norvegicus [21]): 82%; Activity (Rattus norvegicus [22]): 25%; Activity (Rattus norvegicus [23]): 191%; Activity (Rattus norvegicus [24]): 152%; Activity (Rattus norvegicus [25]): 148%
